# Screens deposited in PubChem by Sanford-Burnham Center for Chemical Genomics.
# MPTP block – inhibitors of mitochondrial permeability transition pore | isolated mouse mitochondria, Ca2+ swelling absorbance, 30 min | inhibition, % at 10 µM | 1.4% of 360,000 active | AID 602449;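 active means inhibition of 50% or more, scaled per plate between neutral and stimulator controls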;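 further: 0% = DMSO wells given calcium and 100% = 1 mM EGTA wells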
# SKN-1 block – C. elegans SKN-1 inhibition; C. elegans VP596 Pgst-4::GFP/RFP ratio, acrylamide-induced, 24 h; inhibition, % at 21.8 µM; 0.49% of 360,000 active;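 active means interference check ratio from 0.5 to 1.5 plus GFP to RFP signal ratio inhibition reaching or exceeding a fixed threshold, cut at about 30% in these data, passing the limit was not always enough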
# ATG4B inh – ATG4B (human) cysteine protease inhibition; Q9Y4P1; ATG4B cleavage of LC3-PLA2, NBD-HPC fluorescence, 1 h; inhibition, % at 8.33 µM; 0.51% of 340,000 active; in the data active means inhibition above about 40%
# Target sequence (Q9Y4P1 whole entry, looked up): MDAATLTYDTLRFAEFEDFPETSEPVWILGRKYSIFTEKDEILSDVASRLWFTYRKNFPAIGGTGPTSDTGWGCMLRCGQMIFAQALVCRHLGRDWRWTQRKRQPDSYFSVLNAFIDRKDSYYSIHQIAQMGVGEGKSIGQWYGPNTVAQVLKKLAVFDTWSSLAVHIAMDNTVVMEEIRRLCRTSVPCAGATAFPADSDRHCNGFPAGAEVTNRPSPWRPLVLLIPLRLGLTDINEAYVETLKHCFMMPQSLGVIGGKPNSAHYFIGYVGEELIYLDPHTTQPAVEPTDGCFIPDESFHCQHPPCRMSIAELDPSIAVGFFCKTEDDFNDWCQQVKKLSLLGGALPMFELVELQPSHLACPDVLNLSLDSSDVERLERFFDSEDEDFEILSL
# MT1-MMP act inh – inhibitors of human MT1-MMP activation | GFP/RFP ratio change, % at 20 µM | P50281 | 0.061% of 360,000 active | HT1080 RFP-PRO-GFP cells, GFP/RFP ratio fluorescence, overnight; percent of plate control window, DMSO zero | AID 651647;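 active means GFP/RFP ratio change of at least 30% with cell ATP level not reduced by more than half and red fluorescence within 50% of control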
#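 Material: RFP-PRO-GFP reporter HT1080 cells. Dosing: single-point 20 µM compound, 1% DMSO. Controls: DMSO and RFP-L50D-GFP cell wells. Timing: cells overnight before dosing, compound overnight, 37 °C, 5% CO2. Measure: GFP/RFP fluorescence ratio.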
# Rh123 counter – Rhodamine 123 counter-screen of mitochondrial pore hits | shares compounds with MPTP block | isolated mitochondria, membrane potential, Rhodamine 123 fluorescence | inhibition, % at 10 µM | 78% of 5,000 active | AID 624504; in the data active means inhibition above about 22%;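 further: 0% = DMSO vehicle and 100% = positive control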
# MPTP swell DR – MPTP inhibition, dose response swelling confirmation; 58% of 780 active; shares compounds with MPTP block; isolated mitochondria swelling, absorbance; IC50, µM; in the data active means IC50 below about 20 µM
# MPTP cs DR – counter-screen for mitochondrial permeability transition pore inhibitors, dose response; shares compounds with MPTP block; isolated mitochondria counterscreen, fluorescence read-out; IC50, µM; 49% of 780 active; in the data active means IC50 below about 80 µM
# * marks the source's active call; other numbers are inactive results; / = not tested or not shown. Only some compounds are listed: those with a hit (about 2.3% of all), similar ones and a draw of the others.
SMILES,MPTP block,SKN-1 block,ATG4B inh,MT1-MMP act inh,Rh123 counter,others
CC(O)CNc1nc(Cl)c(C#N)s1 (stereo unspecified),-1.2,2.8,-3.7,2.6,/,
CCC(=O)Nc1nnc(CSCc2ccc(F)cc2)s1,0.0,-6.7,-9.6,1.9,/,
COc1cccc(CNc2cnc3ccccc3c2)c1O,62.2*,6.0,-2.6,1.7,61.6*,
CCN1CCCC1CNC(=O)c1cc2c(-c3ccc(Cl)cc3)nn(C)c2s1 (stereo unspecified),83.2*,17.5,4.3,2.7,-19.4,MPTP swell DR=11.2*;MPTP cs DR=>80
CCN(c1cccc(C(F)(F)F)c1)S(=O)(=O)c1ccc2c(c1)CCN2C(=O)C1CC1,62.2*,9.0,-1.4,-1.2,63.5*,
O=[N+]([O-])c1cc(S(=O)(=O)N2CCCC2)ccc1N/N=C/c1ccncc1,0.8,7.8,-11.6,5.6,/,
S=C(NCc1ccncc1)Nc1cc(Cl)cc(Cl)c1,67.9*,6.6,12.1,0.7,99.3*,
O=C1c2ccccc2-c2cccc(NS(=O)(=O)c3ccc(C(F)(F)F)cc3)c21,64.3*,-18.8,3.5,-74.4,37.7*,
COC(=O)C(c1ccccc1)N(Cc1cccc(CN(C(C(=O)OC)c2ccccc2)S(C)(=O)=O)c1)S(C)(=O)=O (stereo unspecified),0.1,14.3,-18.7,-1.0,/,
CCc1ccc2c(c1)C(=O)c1ccccc1C2=O,1.4,17.7,19.0,-1.0,/,
O=c1oc2ccccc2c(Nc2ccc(F)cc2)c1[N+](=O)[O-],0.0,3.7,-3.8,0.5,/,
Fc1cc(F)c(C2SCCN2C(=S)Nc2cccc(C(F)(F)F)c2)c(F)c1 (stereo unspecified),74.0*,8.5,-3.8,3.3,92.9*,
Cc1cc(NC(=O)Nc2ccc(Cl)c(Cl)c2)no1,82.3*,7.0,-5.0,1.8,93.9*,
CCOC(=O)c1sc(NC(=O)Nc2ccc(Cl)cc2)nc1C,96.6*,12.8,-2.5,-3.2,67.1*,
Cc1cccc(/C=C/c2onc(C)c2S(=O)(=O)N2CCC(C(=O)N3CCC(C)CC3)CC2)c1,0.5,-19.5,25.2,-12.2,/,
CSc1ccccc1NC(=O)Nc1ccc(F)c(Cl)c1,92.8*,2.4,28.8,-8.1,74.5*,
O=C1NCCO1,-4.5,19.9,2.9,5.5,/,
CC(C)N(Cc1nc(-c2ccc(Cl)cc2)no1)Cc1nccn1C,-1.8,3.2,20.8,-4.4,/,
Cc1ccc2cc3cc(C(=O)N4CCCCC4C)oc3nc2c1 (stereo unspecified),2.8,11.9,-11.3,4.3,/,
CSc1cccc(CN2CCC(CO)(Cc3cccc(C(F)(F)F)c3)CC2)c1,72.2*,5.0,11.5,2.6,-8.1,MPTP swell DR=5.25*;MPTP cs DR=40.5*
O=C(NCC[C@H]1CC[C@@H](NC(=O)C2CCOCC2)[C@@H](CO)O1)Nc1ccc(Cl)cc1,10.7,0.3,/,-2.0,/,
c1ccc(CNc2nc(-c3ccccc3)nc3ccccc23)cc1,2.6,28.4,8.4,1.3,/,
Cc1cc(C(=O)N[C@H](c2ccccc2)[C@@]2(C)C[C@@H]2[C@@H](C)C(=O)Nc2ccc3ccccc3c2)n(C)n1,4.4,-1.8,-6.0,-2.4,/,
Cc1cccc(C(O)c2cnc(C)n2Cc2ccccc2)c1 (stereo unspecified),0.6,4.2,/,-0.9,/,
NC1=NC[C@@H](Cc2ccc(O)cc2)N1CCCCC1CCCCC1,59.8*,14.3,-12.5,-1.7,4.8,MPTP swell DR=9.62*;MPTP cs DR=24.4*
SMILES,MPTP block,SKN-1 block,ATG4B inh,MT1-MMP act inh,Rh123 counter,others
O=C1c2cccnc2C(=O)N1Cc1ccccc1,-2.1,-2.3,4.2,0.6,/,
O=C(N/N=C/c1cc(Br)c(O)c(Br)c1O)c1ccc2c(c1)OCCO2,-1.9,1.2,2.2,3.8,/,
O=C1NC(=S)SC1=Cc1ccc(Cl)cc1,94.6*,-8.8,6.9,0.0,78.8*,
O=C(Cc1ccccc1)NC(NC(=S)Nc1cc(Cl)ccc1Cl)C(Cl)(Cl)Cl (stereo unspecified),97.8*,6.4,6.2,-1.3,70.2*,
Cc1nc2c3ccccc3[nH]c(=O)n2n1,2.8,2.0,4.7,-0.8,/,
O=C(c1cc(C2CC2)nc2ccc(Br)cc12)N1N=C(C(F)F)CC1(O)C(F)F (stereo unspecified),75.3*,16.1,2.4,-17.6,84.2*,
Cc1ccc(C)c(SCC(=O)Nc2cccnc2Cl)c1,-1.6,-17.6,-5.8,3.7,/,
O=c1oc2ccccc2c(Nc2ccc(Cl)cc2)c1[N+](=O)[O-],56.5*,-3.3,1.6,2.4,82.5*,
